Test results published in ChEMBL document CHEMBL4229410, “Facile construction of fused benzimidazole-isoquinolinones that induce cell-cycle arrest and apoptosis in colorectal cancer cells” (Bioorg Med Chem, 2018).
The source made the active and inactive calls. The rule behind the calls is not given here.

Tests used:
SW-620 [1] = assay: Inhibition of colony formation in human SW620 cells assessed as reduction in colony size at 25 to 75 uM treated for 48 hrs followed by compound washout and measured after 14 hrs by crystal violet staining based assay; type: functional, cell-based
HT-29 [2] = assay: Cell cycle arrest in human HT-29 cells assessed as accumulation at G2-phase at 25 uM after 48 hrs by propidium iodide staining based flow cytometry (reference value: 15.45%); type: functional
HT-29 [3] = assay: Cell cycle arrest in human HT-29 cells assessed as increase in accumulation at G2/M-phase after 48 hrs by propidium iodide staining based flow cytometry; type: functional
SW-620 [4] = assay: Down regulation of CDK1 expression in human SW620 cells after 48 hrs by Western blot analysis; type: functional, cell-based
Method in brief: (§1)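 HT29 or SW620 cells were treated at 0, 25, 50 and 75 μM for 48 h and lysed in RIPA with protease and phosphatase inhibitors. Protein was quantified by BCA. 50 μg lysate was run on 8–15% SDS-PAGE and transferred to PVDF. Blocking was 5% BSA/TBST for 2 h; primary antibodies were applied overnight at 4 °C, then HRP secondary 1 h at room temperature.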

SW-620 [5] = assay: Upregulation of p21 expression in human SW620 cells after 48 hrs by Western blot analysis; type: functional, cell-based
SW-620 [6] = assay: Induction of apoptosis in human SW620 cells assessed as early apoptotic cells at 25 uM after 48 hrs by Annexin-V-FITC/propidium iodide staining based flow cytometry (reference value: 0.4%); type: functional
HT-29 [7] = assay: Induction of apoptosis in human HT-29 cells assessed as early apoptotic cells at 25 uM after 48 hrs by Annexin-V-FITC/propidium iodide staining based flow cytometry (reference value: 1%); type: functional
HT-29 [8] = assay: Induction of apoptosis in human HT-29 cells assessed as late apoptotic cells at 25 uM after 48 hrs by Annexin-V-FITC/propidium iodide staining based flow cytometry (reference value: 4.1%); type: functional
SW-620 [9] = assay: Induction of apoptosis in human SW620 cells assessed as necrotic cells at 75 uM after 48 hrs by Annexin-V-FITC/propidium iodide staining based flow cytometry (reference value: 0.9%); type: functional
HT-29 [10] = assay: Induction of apoptosis in human HT-29 cells assessed as reduction in MCL1 expression after 48 hrs by Western blot analysis; type: functional, cell-based; method in brief: as §1
HT-29 [11] = assay: Increase in PTEN expression in human HT-29 cells after 48 hrs by Western blot analysis; type: functional, cell-based; method in brief: as §1
Homo sapiens = species: Homo sapiens; assay: Inhibition of PI3K in human SW620 cells assessed as reduction in AKT phosphorylation at T308 residue up to 75 uM after 48 hrs by Western blot analysis; type: cell-based
[12] = target: Tyrosine-protein kinase ABL1 (Homo sapiens, UniProt P00519); assay: Inhibition of human non-phosphorylated ABL1 (S229 to K512 residues) expressed in mammalian expression system assessed as residual activity at 5 uM by KINOMEscan assay relative to control
[13] = target: Atypical kinase COQ8A, mitochondrial (Homo sapiens, UniProt Q8NI60); assay: Inhibition of […] human ADCK3 (M280 to Q647 residues) expressed in bacterial expression system assessed as residual activity at 5 uM by KINOMEscan assay relative to control
Aurora kinase B = Aurora kinase B (Homo sapiens, UniProt Q96GD4); assay: Inhibition of human AURKB (D25 to A303 residues) expressed in mammalian expression system assessed as residual activity at 5 uM by KINOMEscan assay relative to control
Chain of Aurora kinase B (Q96GD4 whole entry, the tested form may be a part): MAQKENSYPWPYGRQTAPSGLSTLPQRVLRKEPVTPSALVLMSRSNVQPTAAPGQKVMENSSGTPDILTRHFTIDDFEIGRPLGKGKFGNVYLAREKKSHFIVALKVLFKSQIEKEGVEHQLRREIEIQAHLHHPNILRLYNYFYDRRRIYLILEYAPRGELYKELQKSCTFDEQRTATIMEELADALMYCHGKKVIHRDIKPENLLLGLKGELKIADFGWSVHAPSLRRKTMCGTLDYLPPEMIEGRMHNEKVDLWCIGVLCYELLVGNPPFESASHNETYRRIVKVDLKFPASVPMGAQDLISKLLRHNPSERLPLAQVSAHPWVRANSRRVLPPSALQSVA

[14] = target: Cyclin-dependent kinase 3 (Homo sapiens, UniProt Q00526); assay: Inhibition of full length human CDK3 (M1 to H305 residues) expressed in bacterial expression system assessed as residual activity at 5 uM by KINOMEscan assay relative to control
Chain of Cyclin-dependent kinase 3 (Q00526 whole entry, looked up, the tested form may be a part): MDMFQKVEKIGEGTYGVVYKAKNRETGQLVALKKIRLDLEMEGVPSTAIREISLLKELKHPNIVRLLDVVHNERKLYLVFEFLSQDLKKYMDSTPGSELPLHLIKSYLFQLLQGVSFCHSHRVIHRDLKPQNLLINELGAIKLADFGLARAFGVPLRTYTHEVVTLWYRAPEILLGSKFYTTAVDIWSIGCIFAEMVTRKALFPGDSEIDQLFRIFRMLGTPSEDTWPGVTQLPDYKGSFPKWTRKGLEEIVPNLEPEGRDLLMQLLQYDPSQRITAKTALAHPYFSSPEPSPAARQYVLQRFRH

[15] = target: Cyclin-dependent kinase 7 (Homo sapiens, UniProt P50613); assay: Inhibition of full length human CDK7 (M1 to L344 residues) expressed in mammalian expression system assessed as residual activity at 5 uM by KINOMEscan assay relative to control
Chain of Cyclin-dependent kinase 7 (P50613 whole entry, the tested form may be a part): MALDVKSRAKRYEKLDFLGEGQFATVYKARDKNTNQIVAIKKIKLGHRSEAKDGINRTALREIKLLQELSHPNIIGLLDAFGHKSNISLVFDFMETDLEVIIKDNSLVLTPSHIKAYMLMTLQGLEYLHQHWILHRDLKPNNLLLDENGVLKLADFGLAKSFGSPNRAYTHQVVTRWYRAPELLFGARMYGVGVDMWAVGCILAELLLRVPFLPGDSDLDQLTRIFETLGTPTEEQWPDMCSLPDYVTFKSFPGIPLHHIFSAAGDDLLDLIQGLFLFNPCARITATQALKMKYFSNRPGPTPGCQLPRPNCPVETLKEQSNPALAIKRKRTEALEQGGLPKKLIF

[16] = target: Macrophage colony-stimulating factor 1 receptor (Homo sapiens, UniProt P07333); assay: Inhibition of human CSF1R (I564 to S939 residues) expressed in bacterial expression system assessed as residual activity at 5 uM by KINOMEscan assay relative to control
Chain of Macrophage colony-stimulating factor 1 receptor (P07333 whole entry, the tested form may be a part): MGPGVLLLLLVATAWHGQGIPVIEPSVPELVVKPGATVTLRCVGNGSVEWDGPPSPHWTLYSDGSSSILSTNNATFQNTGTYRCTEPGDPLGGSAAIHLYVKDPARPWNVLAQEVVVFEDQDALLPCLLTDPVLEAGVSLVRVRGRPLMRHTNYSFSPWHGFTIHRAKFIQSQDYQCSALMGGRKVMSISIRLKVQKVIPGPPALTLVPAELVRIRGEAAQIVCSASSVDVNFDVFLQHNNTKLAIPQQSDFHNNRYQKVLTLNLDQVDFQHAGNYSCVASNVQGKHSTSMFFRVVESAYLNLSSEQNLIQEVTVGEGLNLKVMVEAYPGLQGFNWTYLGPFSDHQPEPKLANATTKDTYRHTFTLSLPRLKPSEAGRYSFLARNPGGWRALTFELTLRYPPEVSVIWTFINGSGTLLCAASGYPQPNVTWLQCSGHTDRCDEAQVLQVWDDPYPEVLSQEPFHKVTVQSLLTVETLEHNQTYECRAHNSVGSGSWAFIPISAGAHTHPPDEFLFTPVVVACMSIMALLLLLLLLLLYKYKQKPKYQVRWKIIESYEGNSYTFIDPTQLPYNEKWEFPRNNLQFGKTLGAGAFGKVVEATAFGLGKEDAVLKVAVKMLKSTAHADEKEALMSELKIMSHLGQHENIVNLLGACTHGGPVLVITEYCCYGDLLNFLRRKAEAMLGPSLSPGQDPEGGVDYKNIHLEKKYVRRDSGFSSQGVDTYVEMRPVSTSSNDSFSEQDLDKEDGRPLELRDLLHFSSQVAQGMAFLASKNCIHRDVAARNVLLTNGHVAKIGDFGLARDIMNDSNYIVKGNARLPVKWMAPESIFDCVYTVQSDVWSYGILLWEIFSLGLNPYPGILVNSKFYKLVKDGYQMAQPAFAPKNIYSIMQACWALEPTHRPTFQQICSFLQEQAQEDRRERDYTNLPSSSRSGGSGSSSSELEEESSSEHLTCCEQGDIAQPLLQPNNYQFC

[17] = target: MAP/microtubule affinity-regulating kinase 3 (Homo sapiens, UniProt P27448); assay: Inhibition of full length human MARK3 (M1 to L729 residues) expressed in bacterial expression system assessed as residual activity at 5 uM by KINOMEscan assay relative to control
Chain of MAP/microtubule affinity-regulating kinase 3 (P27448 whole entry, looked up, the tested form may be a part): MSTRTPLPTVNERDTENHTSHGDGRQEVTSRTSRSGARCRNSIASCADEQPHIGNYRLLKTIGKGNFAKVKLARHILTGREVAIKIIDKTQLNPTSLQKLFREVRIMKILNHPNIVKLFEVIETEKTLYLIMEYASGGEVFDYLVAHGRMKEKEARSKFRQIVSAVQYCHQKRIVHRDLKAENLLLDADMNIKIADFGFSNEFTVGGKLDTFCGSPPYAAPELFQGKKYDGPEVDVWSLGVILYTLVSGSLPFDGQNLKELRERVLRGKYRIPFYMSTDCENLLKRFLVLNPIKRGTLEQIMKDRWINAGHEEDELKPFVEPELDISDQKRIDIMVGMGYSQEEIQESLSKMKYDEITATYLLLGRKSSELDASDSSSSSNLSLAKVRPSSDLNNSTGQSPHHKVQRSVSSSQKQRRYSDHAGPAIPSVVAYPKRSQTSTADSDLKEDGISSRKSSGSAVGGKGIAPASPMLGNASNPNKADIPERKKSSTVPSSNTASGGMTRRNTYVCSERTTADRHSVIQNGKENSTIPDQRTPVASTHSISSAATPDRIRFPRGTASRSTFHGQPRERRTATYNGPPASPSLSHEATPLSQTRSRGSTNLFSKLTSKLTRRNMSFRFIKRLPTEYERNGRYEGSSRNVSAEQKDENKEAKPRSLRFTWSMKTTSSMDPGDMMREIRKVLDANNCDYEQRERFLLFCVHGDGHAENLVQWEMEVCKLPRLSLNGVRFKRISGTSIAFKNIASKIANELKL

[18] = target: Serine/threonine-protein kinase PLK3 (Homo sapiens, UniProt Q9H4B4); assay: Inhibition of partial length human PLK3 (A42 to L334 residues) expressed in mammalian expression system assessed as residual activity at 5 uM by KINOMEscan assay relative to control
Chain of Serine/threonine-protein kinase PLK3 (Q9H4B4 whole entry, looked up, the tested form may be a part): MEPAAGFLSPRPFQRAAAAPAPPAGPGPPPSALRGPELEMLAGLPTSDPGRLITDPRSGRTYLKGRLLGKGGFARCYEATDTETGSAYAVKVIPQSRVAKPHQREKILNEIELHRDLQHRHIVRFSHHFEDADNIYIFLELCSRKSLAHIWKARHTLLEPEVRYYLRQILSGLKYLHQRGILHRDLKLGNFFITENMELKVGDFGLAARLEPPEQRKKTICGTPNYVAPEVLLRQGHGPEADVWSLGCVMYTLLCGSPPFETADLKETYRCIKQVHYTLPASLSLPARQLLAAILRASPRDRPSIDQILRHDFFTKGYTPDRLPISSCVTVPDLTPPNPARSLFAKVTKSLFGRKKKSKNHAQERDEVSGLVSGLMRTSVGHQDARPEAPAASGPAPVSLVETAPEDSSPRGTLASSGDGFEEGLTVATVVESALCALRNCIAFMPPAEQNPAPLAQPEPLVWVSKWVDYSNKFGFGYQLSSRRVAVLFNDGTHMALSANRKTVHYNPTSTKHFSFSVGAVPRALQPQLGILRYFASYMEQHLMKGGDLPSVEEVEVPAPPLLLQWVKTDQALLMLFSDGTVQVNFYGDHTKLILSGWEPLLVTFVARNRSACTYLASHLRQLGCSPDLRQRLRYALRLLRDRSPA

[19] = target: Proto-oncogene tyrosine-protein kinase receptor Ret (Homo sapiens, UniProt P07949); assay: Inhibition of human RET (E713 to D1014 residues) expressed in bacterial expression system assessed as residual activity at 5 uM by KINOMEscan assay relative to control
Chain of Proto-oncogene tyrosine-protein kinase receptor Ret (P07949 whole entry, the tested form may be a part): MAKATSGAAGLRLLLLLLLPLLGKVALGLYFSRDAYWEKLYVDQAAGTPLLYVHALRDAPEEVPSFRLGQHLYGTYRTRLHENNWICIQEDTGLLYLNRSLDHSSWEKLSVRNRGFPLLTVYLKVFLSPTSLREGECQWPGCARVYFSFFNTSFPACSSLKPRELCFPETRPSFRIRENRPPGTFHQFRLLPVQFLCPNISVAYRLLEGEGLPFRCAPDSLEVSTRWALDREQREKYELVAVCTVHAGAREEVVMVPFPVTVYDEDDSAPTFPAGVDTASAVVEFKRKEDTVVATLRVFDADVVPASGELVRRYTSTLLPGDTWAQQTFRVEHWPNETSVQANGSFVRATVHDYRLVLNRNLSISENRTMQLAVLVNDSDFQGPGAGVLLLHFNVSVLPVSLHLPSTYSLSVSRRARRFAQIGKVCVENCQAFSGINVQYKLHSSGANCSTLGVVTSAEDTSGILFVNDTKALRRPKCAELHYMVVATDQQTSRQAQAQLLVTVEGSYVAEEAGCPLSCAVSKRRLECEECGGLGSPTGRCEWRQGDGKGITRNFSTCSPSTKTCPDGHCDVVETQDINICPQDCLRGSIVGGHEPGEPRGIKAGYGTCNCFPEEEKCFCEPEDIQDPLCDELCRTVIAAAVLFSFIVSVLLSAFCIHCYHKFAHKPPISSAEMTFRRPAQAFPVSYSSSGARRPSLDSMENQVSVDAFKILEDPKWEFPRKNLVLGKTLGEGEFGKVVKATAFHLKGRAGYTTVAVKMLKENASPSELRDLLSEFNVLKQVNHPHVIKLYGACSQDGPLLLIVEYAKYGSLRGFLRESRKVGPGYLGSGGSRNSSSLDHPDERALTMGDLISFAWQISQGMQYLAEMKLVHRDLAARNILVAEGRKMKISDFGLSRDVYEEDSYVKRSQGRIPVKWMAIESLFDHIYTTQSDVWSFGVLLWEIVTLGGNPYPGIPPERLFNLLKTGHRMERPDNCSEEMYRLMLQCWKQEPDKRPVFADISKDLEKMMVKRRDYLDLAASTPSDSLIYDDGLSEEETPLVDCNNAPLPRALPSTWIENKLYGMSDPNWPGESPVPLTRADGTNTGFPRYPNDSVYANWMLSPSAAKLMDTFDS

[20] = target: RAC-alpha serine/threonine-protein kinase (Homo sapiens, UniProt P31749); assay: Binding affinity to human AKT1 expressed in bacterial expression system by KINOMEscan assay
[21] = target: Casein kinase I isoform delta (Homo sapiens, UniProt P48730); assay: Binding affinity to full length human CSNK1D (M1 to K409 residues) expressed in bacterial expression system by KINOMEscan assay
[22] = target: Receptor tyrosine-protein kinase erbB-4 (Homo sapiens, UniProt Q15303); assay: Binding affinity to human ERBB4 (L690 to K994 residues) expressed in bacterial expression system by KINOMEscan assay
[23] = target: MAP kinase-activated protein kinase 2 (Homo sapiens, UniProt P49137); assay: Binding affinity to human MAPKAPK2 (V48 to D345 residues) expressed in bacterial expression system by KINOMEscan assay
[24] = target: Dual specificity mitogen-activated protein kinase kinase 2 (Homo sapiens, UniProt P36507); assay: Binding affinity to full length human MEK2 (M1 to V400 residues) expressed in mammalian expression system by KINOMEscan assay
Chain of Dual specificity mitogen-activated protein kinase kinase 2 (P36507 whole entry, the tested form may be a part, canonical isoform): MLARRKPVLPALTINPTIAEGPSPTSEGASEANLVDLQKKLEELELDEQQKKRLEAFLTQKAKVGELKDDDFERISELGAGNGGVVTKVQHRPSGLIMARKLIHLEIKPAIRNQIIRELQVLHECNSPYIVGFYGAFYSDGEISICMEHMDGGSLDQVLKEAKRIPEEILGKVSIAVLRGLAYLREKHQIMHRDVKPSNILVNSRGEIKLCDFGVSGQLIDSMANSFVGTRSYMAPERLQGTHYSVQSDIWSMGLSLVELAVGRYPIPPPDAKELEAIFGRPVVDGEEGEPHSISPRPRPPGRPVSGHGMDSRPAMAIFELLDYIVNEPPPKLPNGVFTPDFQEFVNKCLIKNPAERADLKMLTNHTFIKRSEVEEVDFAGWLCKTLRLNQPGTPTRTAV

[25] = target: Phosphatidylinositol 4,5-bisphosphate 3-kinase catalytic subunit alpha isoform (Homo sapiens, UniProt P42336); assay: Binding affinity to human PIK3CA (R108 to N1068 residues) expressed in mammalian expression system by KINOMEscan assay
[26] = target: cAMP-dependent protein kinase catalytic subunit alpha (Homo sapiens, UniProt P17612); assay: Binding affinity to human PKACalpha (G10 to F351 residues) expressed in bacterial expression system by KINOMEscan assay
[27] = target: Testis-specific serine/threonine-protein kinase 1 (Homo sapiens, UniProt Q9BXA7); assay: Binding affinity to full length human TSSK1B (M1 to Q367 residues) expressed in bacterial expression system by KINOMEscan assay
[28] = target: Serine/threonine-protein kinase ULK2 (Homo sapiens, UniProt Q8IYT8); assay: Binding affinity to human ULK2 (M1 to S301 residues) expressed in mammalian expression system by KINOMEscan assay

CC(C)CN(C(=O)c1cccnc1)c1c2ccccc2c(=O)n2c1[nH]c1ccccc12
inhibition (SW-620 [1]): Active | Activity (HT-29 [2]): 16.97% | Activity (HT-29 [3]): Dose-dependent effect | Activity (SW-620 [4]): Dose-dependent effect | Activity (SW-620 [5]): Dose-dependent effect | Activity (SW-620 [6]): 0.7% | Activity (HT-29 [7]): 0.9% | Activity (HT-29 [8]): 8% | Activity (SW-620 [9]): 3.5% | Activity (HT-29 [10]): Dose-dependent effect | Activity (HT-29 [11]): Dose-dependent effect | inhibition (Homo sapiens): Active | Activity [12]: 65% | Activity [13]: 100% | Activity (Aurora kinase B): 92% | Activity [14]: 95% | Activity [15]: 100% | Activity [16]: 100% | Activity [17]: 94% | Activity [18]: 87% | Activity [19]: 100% | Kd [20]: ≥ 5 µM | Kd [21]: ≥ 5 µM | Kd [22]: ≥ 5 µM | Kd [23]: ≥ 5 µM | Kd [24]: ≥ 5 µM | Kd [25]: ≥ 5 µM | Kd [26]: ≥ 5 µM | Kd [27]: ≥ 5 µM | Kd [28]: ≥ 5 µM
